Assay results reported in ChEMBL document CHEMBL1125028, “Resolved pyrrolidine, piperidine, and perhydroazepine analogues of the muscarinic agent N-methyl-N-(1-methyl-4-pyrrolidino-2-butynyl)acetamide” (J Med Chem, 1990).

Experiments:
Cavia porcellus [1] = species: Cavia porcellus; experiment: Slope of schild plot in guinea pig ileum was determined; assay type: functional
Method in brief: (§1)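 Guinea pig ileum in Tyrode solution (pH 7.4) with 0.3 mM hexamethonium, 37 °C; isotonic contractions recorded at 1 g tension. Cumulative concentration-response curves built with agonist concentration stepped by a factor of 2.15. Maximal response expressed relative to carbachol. Antagonism tested at no fewer than four antagonist concentrations. Means ± SE over the number of ileal preparations.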

[2] = Inhibition of specific binding of [3H]NMS to Muscarinic acetylcholine receptor in rat cerebral cortex by using competitive binding assay; assay type: tissue-based
Method in brief: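 Male Sprague–Dawley rat (200–300 g) cortex homogenized in 50 mM Na/K phosphate pH 7.4, spun 30000g 10 min, resuspended at 10 mg wet tissue/mL. Incubated with 0.3 nM (-)-[3H]NMS and test ligand, 30 min at 30 °C; filtration assay. […] IC50 by one-site nonlinear fit, converted to Ki by Cheng–Prusoff. Three determinations in triplicate.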

[3] = target: Muscarinic acetylcholine receptor; experiment: (§2) Dissociation constant towards Muscarinic acetylcholine receptor in guinea pig ileum; assay type: tissue-based, Cavia porcellus
Cavia porcellus [4] = species: Cavia porcellus; experiment: Maximum contractile response in guinea pig ileum relative to that elicited by carbachol was determined; assay type: functional; method in brief: as §1
[5] = target: Muscarinic acetylcholine receptor; experiment: Compound was tested for its potency against Muscarinic acetylcholine receptor in guinea pig ileum; assay type: functional, tissue-based, Cavia porcellus
[6] = target: Muscarinic acetylcholine receptor; experiment: as §2; assay type: tissue-based, Cavia porcellus; method in brief: as §1; remark: listed apart in the source

CC(=O)N1CCCC[C@H]1C#CCN1CCCC1
Slope of Schild plot (Cavia porcellus [1]): 0.99 | Ki [2]: 1.48 µM | Kd [3]: 6.32 µM

CC(=O)N1CCCCCC1C#CCN(C)C (racemic)
Slope of Schild plot (Cavia porcellus [1]): 1.1 | Emax (Cavia porcellus [4]): 0 | Ki [2]: 2.9 µM | Kd [3]: 7 µM

CC(=O)N1CCCC1C#CCN1CCCC1 (racemic)
Slope of Schild plot (Cavia porcellus [1]): 0.9 | Emax (Cavia porcellus [4]): 0 | Ki [2]: 0.67 µM | Kd [3]: 1.4 µM

CC(=O)N1CCCC1C#CC[N+](C)(C)C (racemic)
Emax (Cavia porcellus [4]): 0.8 | EC50 [5]: 7.5 µM | Ki [2]: 6.1 µM | Kd [6]: 49.5 µM

CC(=O)N1CCCC[C@@H]1C#CCN1CCCC1
Slope of Schild plot (Cavia porcellus [1]): 0.86 | Ki [2]: 0.016 µM | Kd [3]: 0.08 µM

CC(=O)N1CCCC1C#CCN(C)C (racemic)
Emax (Cavia porcellus [4]): 0 | Ki [2]: 25.4 µM | Kd [3]: 125 µM

CC(=O)N(C)[C@@H](C)C#CCN1CCCC1
Kd [3]: 3.23 µM

CC(=O)N1CCCCC[C@H]1C#CCN1CCCC1
Slope of Schild plot (Cavia porcellus [1]): 1.17 | Emax (Cavia porcellus [4]): 0 | Ki [2]: 2.07 µM | Kd [3]: 7.85 µM

CC(=O)N1CCCCCC1C#CC[N+](C)(C)C (racemic)
Slope of Schild plot (Cavia porcellus [1]): 1.03 | Ki [2]: 1.23 µM | Kd [3]: 3.55 µM

C[N+](C)(C)CCOC(N)=O.[Cl-] [CARBACHOL]
Emax (Cavia porcellus [4]): 1

CC(=O)N1CCCCCC1C#CCN1CCCC1 (racemic)
Slope of Schild plot (Cavia porcellus [1]): 1.17 | Emax (Cavia porcellus [4]): 0 | Ki [2]: 0.082 µM | Kd [3]: 0.11 µM

CC(=O)N1CCCCC1C#CCN1CCCC1 (racemic)
Slope of Schild plot (Cavia porcellus [1]): 0.88 | Emax (Cavia porcellus [4]): 0 | Ki [2]: 0.044 µM | Kd [3]: 0.097 µM

CC(=O)N1CCCCC[C@@H]1C#CCN1CCCC1
Slope of Schild plot (Cavia porcellus [1]): 1.27 | Emax (Cavia porcellus [4]): 0 | Ki [2]: 0.042 µM | Kd [3]: 0.161 µM

CC(=O)N1CCCCC1C#CC[N+](C)(C)C (racemic)
Emax (Cavia porcellus [4]): 0.75 | EC50 [5]: 2.8 µM | Ki [2]: 0.75 µM

CC(=O)N1CCC[C@H]1C#CCN1CCCC1
Slope of Schild plot (Cavia porcellus [1]): 0.8 | Emax (Cavia porcellus [4]): 0 | Ki [2]: 5.16 µM | Kd [3]: 16.01 µM

CC(=O)N1CCCCC1C#CCN(C)C (racemic)
Slope of Schild plot (Cavia porcellus [1]): 0.9 | Emax (Cavia porcellus [4]): 0 | Ki [2]: 2.26 µM | Kd [3]: 8.3 µM

CC(=O)N1CCC[C@@H]1C#CCN1CCCC1
Slope of Schild plot (Cavia porcellus [1]): 1.05 | Emax (Cavia porcellus [4]): 0 | Ki [2]: 0.41 µM | Kd [3]: 1.16 µM

CC(=O)N(C)[C@H](C)C#CCN1CCCC1
Emax (Cavia porcellus [4]): 0.83 | EC50 [5]: 0.094 µM | Kd [3]: 0.2 µM
